# Experimental data reported in ChEMBL document CHEMBL1123779, “Modifications of primaquine as antimalarials. 4. 5-Alkoxy derivatives of primaquine” (J Med Chem, 1987).
# Columns and labels:
# Mus musculus [1] = assay: Suppressive blood schizonticidal antimalarial activity evaluated in the trophozoite-induced Plasmodium berghei infection in mice (Mus musculus) at a dose 320 mg/kg given as no. of toxic deaths; format: functional
# Summary of the method: (§1)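 Rane Laboratory mouse test with blood-induced P. berghei infection, five mice per group. Toxic deaths are deaths occurring before the 6th day postinfection.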
# Plasmodium berghei [2] = assay: Blood schizonticidal activity in trophozoite-induced Plasmodium berghei infected mice (Mus musculus) at 40 mg/kg; numbers cured; format: functional
# Summary of the method: (§2)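 Run at the Rane Laboratory with blood-induced P. berghei infections in mice, five animals per group. A cure is a mouse surviving to 60 days postinfection. Deaths before day 6 are recorded separately as toxic deaths. Activity is scored from the increase in mean survival time over untreated controls, and counts as active when treated MST is more than twice control MST.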
# Mus musculus [3] = assay: Suppressive blood schizonticidal antimalarial activity evaluated in the trophozoite-induced Plasmodium berghei infection in mice (Mus musculus) at a dose 80 mg/kg; format: functional; parameters: unit not given beside the values
# Summary of the method: (§3)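 Run at the Rane Laboratory in mice infected with blood-induced P. berghei, five animals per group. Activity is the increase in mean survival time over untreated infected controls. A compound counts as active when treated-group MST is more than twice the control MST. Cures are mice surviving at 60 days postinfection.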
# Plasmodium cynomolgi [4] = assay: Cures in Plasmodium cynomolgi infected Rhesus monkeys (Macaca mulatta) on 0.1 mg/kg/day after 7 days (x7); cured 0 of 2; format: functional
# Plasmodium cynomolgi [5] = assay: Cures in Plasmodium cynomolgi infected Rhesus monkeys (Macaca mulatta) on 0.316 mg/kg/day after 7 days; cured 1 of 1; format: functional
# Mus musculus [6] = assay: Suppressive blood schizonticidal antimalarial activity evaluated in the trophozoite-induced Plasmodium berghei infection in mice (Mus musculus) at a dose 160 mg/kg given as no. of cures; format: functional; summary of the method: as §2
# Plasmodium berghei [7] = assay: Suppressive blood schizonticidal antimalarial activity evaluated in the trophozoite-induced Plasmodium berghei infection in mice (Mus musculus) at a dose 640 mg/kg given as number of toxic deaths; format: toxicity, organism-based; parameters: dose 640 mg/kg; conditions: in vivo; summary of the method: as §1
# Plasmodium cynomolgi [8] = assay: Cures in Plasmodium cynomolgi infected Rhesus monkeys (Macaca mulatta) on 1 mg/kg/day after 7 days; cured 0 of 1; format: functional
# Mus musculus [9] = assay: Suppressive blood schizonticidal antimalarial activity evaluated in the trophozoite-induced Plasmodium berghei infection in mice (Mus musculus) at a dose 10 mg/kg; format: functional; summary of the method: as §3
# Plasmodium berghei [10] = assay: Blood schizonticidal antimalarial activity in the trophozoite-induced Plasmodium berghei infection in mice (Mus musculus) at 20 mg/kg; format: functional; parameters: unit not given beside the values; summary of the method: as §3
# Plasmodium cynomolgi [11] = assay: Cures in Plasmodium cynomolgi infected Rhesus monkeys (Macaca mulatta) on 3.16 mg/kg/day after 7 days; cured 2 of 2; format: functional
# Mus musculus [12] = assay: Suppressive blood schizonticidal antimalarial activity evaluated in the trophozoite-induced Plasmodium berghei infection in mice (Mus musculus) at a dose 320 mg/kg given as number of cures; format: functional; summary of the method: as §2
# Plasmodium cynomolgi [13] = assay: Cures in Plasmodium cynomolgi infected Rhesus monkeys (Macaca mulatta) on 10.0 mg/kg/day after 7 days; cured 1 of 1; format: functional
# Mus musculus [14] = assay: Suppressive blood schizonticidal antimalarial activity evaluated in the trophozoite-induced Plasmodium berghei infection in mice (Mus musculus) at a dose 640 mg/kg given as no. of cures; format: functional; summary of the method: as §2
# Mus musculus [15] = assay: Suppressive blood schizonticidal antimalarial activity evaluated in the trophozoite-induced Plasmodium berghei infection in mice (Mus musculus) at a dose 80 mg/kg given as no. of cures; format: functional; summary of the method: as §2
# Plasmodium cynomolgi [16] = assay: Radical curative antimalarial activity against Plasmodium cynomolgi in Rhesus monkeys (Macaca mulatta) at 0.316 mg/kg/day over 7 days; cured 3 of 5; format: functional
# Mus musculus [17] = assay: Suppressive blood schizonticidal antimalarial activity evaluated in the trophozoite-induced Plasmodium berghei infection in mice (Mus musculus) at a dose 5 mg/kg given as no. of cures; format: functional; summary of the method: as §2
# Mus musculus [18] = assay: Suppressive blood schizonticidal antimalarial activity evaluated in the trophozoite-induced Plasmodium berghei infection in mice (Mus musculus) at a dose 40 mg/kg given as number of toxic deaths; format: ADME, organism-based; parameters: dose 40 mg/kg; conditions: in vivo; summary of the method: as §1
# Mus musculus [19] = assay: Suppressive blood schizonticidal antimalarial activity evaluated in the trophozoite-induced Plasmodium berghei infection in mice (Mus musculus) at a dose 2.5 mg/kg given as number of cures; format: functional; summary of the method: as §2
# Plasmodium cynomolgi [20] = assay: Cures in Plasmodium cynomolgi infected Rhesus monkeys (Macaca mulatta) on 1 mg/kg/day after 7 days; cured 2 of 2; format: functional
# Mus musculus [21] = assay: Suppressive blood schizonticidal antimalarial activity evaluated in the trophozoite-induced Plasmodium berghei infection in mice (Mus musculus) at a dose 20 mg/kg given as number of toxic deaths; format: ADME, organism-based; parameters: dose 20 mg/kg; conditions: in vivo; summary of the method: as §1
# Mus musculus [22] = assay: Suppressive blood schizonticidal antimalarial activity evaluated in the trophozoite-induced Plasmodium berghei infection in mice (Mus musculus) at a dose 10 mg/kg given as no. of cures; format: functional; summary of the method: as §2
# Plasmodium cynomolgi [23] = assay: Cures in Plasmodium cynomolgi infected Rhesus monkeys (Macaca mulatta) on 0.1 mg/kg/day after 7 days; cured 1 of 3; format: functional
# Mus musculus [24] = assay: Suppressive blood schizonticidal antimalarial activity evaluated in the trophozoite-induced Plasmodium berghei infection in mice (Mus musculus) at a dose 160 mg/kg; format: functional; summary of the method: as §3
# Plasmodium cynomolgi [25] = assay: Cures in Plasmodium cynomolgi infected Rhesus monkeys (Macaca mulatta) on 0.316 mg/kg/day after 7 days; cured 0 of 2; format: functional
# Plasmodium cynomolgi [26] = assay: Cures in Plasmodium cynomolgi infected Rhesus monkeys (Macaca mulatta) on 1 mg/kg/day after 7 days; cured 3 of 4; format: functional
# Mus musculus [27] = assay: Suppressive blood schizonticidal antimalarial activity evaluated in the trophozoite-induced Plasmodium berghei infection in mice (Mus musculus) at a dose 2.5 mg/kg; format: functional; summary of the method: as §3
# Plasmodium cynomolgi [28] = assay: Cures in Plasmodium cynomolgi infected Rhesus monkeys (Macaca mulatta) on 0.1 mg/kg/day after 7 days; cured 0 of 1; format: functional
# Mus musculus [29] = assay: Suppressive blood schizonticidal antimalarial activity evaluated in the trophozoite-induced Plasmodium berghei infection in mice (Mus musculus) at a dose 5 mg/kg; format: functional; parameters: unit not given beside the values; summary of the method: as §3
# Mus musculus [30] = assay: Suppressive blood schizonticidal antimalarial activity evaluated in the trophozoite-induced Plasmodium berghei infection in mice (Mus musculus) at a dose 160 mg/kg given as no. of toxic deaths; format: functional; summary of the method: as §1
# Mus musculus [31] = assay: (§4) Suppressive blood schizonticidal antimalarial activity evaluated in the trophozoite-induced Plasmodium berghei infection in mice (Mus musculus) at a dose 40 mg/kg; format: functional; summary of the method: as §2
# Plasmodium cynomolgi [32] = assay: Cures in Plasmodium cynomolgi infected Rhesus monkeys (Macaca mulatta) on 1 mg/kg/day after 7 days; cured 1 of 1; format: functional
# Plasmodium cynomolgi [33] = assay: Cures in Plasmodium cynomolgi infected Rhesus monkeys (Macaca mulatta) on 3.16 mg/kg/day after 7 days; cured 0 of 1; format: functional
# Mus musculus [34] = assay: Suppressive blood schizonticidal antimalarial activity evaluated in the trophozoite-induced Plasmodium berghei infection in mice (Mus musculus) at a dose 20 mg/kg given as no. of cures; format: functional; summary of the method: as §2
# Plasmodium cynomolgi [35] = assay: Cures in Plasmodium cynomolgi infected Rhesus monkeys (Macaca mulatta) on 0.25 mg/kg/day dose; format: functional
# Mus musculus [36] = assay: as §4; format: functional; parameters: unit not given beside the values; summary of the method: as §3
# Plasmodium cynomolgi [37] = assay: Cures in Plasmodium cynomolgi infected Rhesus monkeys (Macaca mulatta) on 0.125 mg/kg/day dose; format: functional
# Plasmodium cynomolgi [38] = assay: Cures in Plasmodium cynomolgi infected Rhesus monkeys (Macaca mulatta) on 0.5 mg/kg/day; format: functional
compound,measurement,setting,value
CCCCCCOc1c(OC)cc(NC(C)CCCN)c2nc(C)ccc12 (centres undefined),Toxic deaths,Mus musculus [1],3
same,Cures,Plasmodium berghei [2],1
same,Delta MST,Mus musculus [3],11.4
same,Cures/no. of animals,Plasmodium cynomolgi [4],0
same,Cures/no. of animals,Plasmodium cynomolgi [5],1
same,Cures,Mus musculus [6],3
same,Toxic deaths,Plasmodium berghei [7],3
same,Cures/no. of animals,Plasmodium cynomolgi [8],0
same,Delta MST,Mus musculus [9],2.7
same,Delta MST,Plasmodium berghei [10],6
CCCCCCCCCCCOc1c(OC)cc(NC(C)CCCN)c2nccc(C)c12 (centres undefined),Cures/no. of animals,Plasmodium cynomolgi [11],2
same,Cures,Mus musculus [12],5
same,Cures/no. of animals,Plasmodium cynomolgi [13],1
same,Cures,Plasmodium berghei [2],1
same,Cures,Mus musculus [14],5
same,Cures,Mus musculus [15],2
same,Cures,Mus musculus [6],5
same,Cures/no. of animals,Plasmodium cynomolgi [8],0
same,Delta MST,Mus musculus [9],3.7
same,Delta MST,Plasmodium berghei [10],1
COc1cc(NC(C)CCCN)c2nccc(C)c2c1OCCCCCCOCc1ccccc1 (centres undefined),Cures/no. of animals,Plasmodium cynomolgi [16],3
same,Cures,Mus musculus [17],2
same,Toxic deaths,Mus musculus [18],5
same,Cures,Mus musculus [19],1
same,Cures/no. of animals,Plasmodium cynomolgi [20],2
same,Toxic deaths,Mus musculus [21],2
same,Cures,Mus musculus [22],4
same,Cures/no. of animals,Plasmodium cynomolgi [23],1
CCCCCCOc1c(OC)cc(NC(C)CCCN)c2ncc(C)cc12 (centres undefined),Delta MST,Mus musculus [24],7.6
same,Toxic deaths,Mus musculus [1],3
same,Cures,Plasmodium berghei [2],2
same,Cures/no. of animals,Plasmodium cynomolgi [4],0
same,Cures,Mus musculus [15],1
same,Cures/no. of animals,Plasmodium cynomolgi [25],0
same,Toxic deaths,Plasmodium berghei [7],4
same,Cures/no. of animals,Plasmodium cynomolgi [26],3
same,Delta MST,Mus musculus [9],0.2
same,Delta MST,Plasmodium berghei [10],8.2
C=CCCOc1c(OC)cc(NC(C)CCCN)c2nccc(C)c12 (centres undefined),Delta MST,Mus musculus [27],7.5
same,Toxic deaths,Mus musculus [1],5
same,Cures/no. of animals,Plasmodium cynomolgi [28],0
same,Delta MST,Mus musculus [3],0
same,Delta MST,Mus musculus [29],8.1
same,Cures/no. of animals,Plasmodium cynomolgi [5],1
same,Toxic deaths,Mus musculus [30],5
same,Cures,Mus musculus [31],1
same,Toxic deaths,Plasmodium berghei [7],5
same,Cures/no. of animals,Plasmodium cynomolgi [32],1
same,Delta MST,Mus musculus [9],7.5
same,Delta MST,Plasmodium berghei [10],8.8
CCCCCCCCCCOc1c(OC)cc(NC(C)CCCN)c2nccc(C)c12 (centres undefined),Cures,Mus musculus [12],5
same,Cures/no. of animals,Plasmodium cynomolgi [13],1
same,Cures,Plasmodium berghei [2],3
same,Cures,Mus musculus [14],4
same,Cures,Mus musculus [15],4
same,Cures,Mus musculus [6],4
same,Cures/no. of animals,Plasmodium cynomolgi [8],0
same,Cures/no. of animals,Plasmodium cynomolgi [33],0
same,Delta MST,Mus musculus [9],1.8
same,Cures,Mus musculus [34],2
COc1cc(NC(C)CCCN)c2nccc(C)c2c1OC (centres undefined),Cures,Plasmodium cynomolgi [35],3
same,Toxic deaths,Mus musculus [1],4
same,Delta MST,Mus musculus [36],7.1
same,Cures,Plasmodium cynomolgi [37],11
same,Delta MST,Mus musculus [3],8.9
same,Cures,Plasmodium cynomolgi [38],1
same,Toxic deaths,Mus musculus [30],1
same,Toxic deaths,Plasmodium berghei [7],5
same,Delta MST,Plasmodium berghei [10],5.7
